Measurements reported in ChEMBL document CHEMBL3352597, “Heck products of parthenolide and melampomagnolide-B as anticancer modulators that modify cell cycle progression” (Eur J Med Chem, 2014).

Key:
Format in all cases: functional
[1] = Anticancer activity against human RXF393 cells
Procedure, shortened: (§1)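 NCI 60 human cancer cell line panel, multiple-dose testing at five concentrations (10^-4, 10^-5, 10^-6, 10^-7 and 10^-8 M). Dose-response curves plot cytotoxic effect against log10 of drug concentration for each cell line. GI50 is the molar concentration giving 50% growth inhibition; LC50 is the concentration killing 50% of cells.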

HL-60(TB) = experiment: Anticancer activity against human HL-60(TB) cells; procedure, shortened: as §1
[2] = Anticancer activity against human MOLT4 cells; procedure, shortened: as §1
[3] = Anticancer activity against human COLO205 cells; procedure, shortened: as §1
HOP-62 = experiment: Anticancer activity against human HOP62 cells; procedure, shortened: as §1
[4] = Anticancer activity against human OVCAR5 cells; procedure, shortened: as §1
[5] = read-out: LC50 (the source's name)

## C/C1=C\CC[C@@]2(C)O[C@@H]2[C@H]2OC(=O)/C(=C/c3ccsc3)[C@@H]2CC1
[1]; RXF 393
  GI50: 18.1 µM
[1]; RXF 393, read-out: LC50 (the source's name)
  CC50: > 100 µM
HL-60(TB)
  GI50: 21.7 µM
HL-60(TB); [5]
  CC50: 99.9 µM
[2]; MOLT-4
  GI50: 25.7 µM
[2]; MOLT-4, read-out: LC50 (the source's name)
  CC50: > 100 µM
[3]; COLO 205
  GI50: 22.6 µM
[3]; COLO 205, read-out: LC50 (the source's name)
  CC50: 90.9 µM
HOP-62
  GI50: 35.8 µM
HOP-62; [5]
  CC50: > 100 µM
[4]; OVCAR-5
  GI50: 48.1 µM
[4]; OVCAR-5, read-out: LC50 (the source's name)
  CC50: > 100 µM
